How the values were obtained:
Format in all cases: ADME, organism-based
[1] = Pharmacokinetic parameter in Male Wistar rats at 10 mg/kg oral administration.; set-up: dose 10 mg/kg, route oral; conditions: rat, in vivo
Summary of the method: (§1)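 Male Wistar rats; oral arm fasted 14 h, dosed as suspension in 0.25% CMC; IV arm given via tail vein in DMSO 6.6%/Cremophor ELP 6.6%/ethanol 3.3%/saline 83.3%. Retro-orbital blood drawn at 0.05, 0.5, 1, 2, 4, 6, 8, 10 and 21 h. Parameters include AUC0-∞, Cmax, Tmax, Kel, T1/2, Vd, Cl, f. Mean ± SD, n = 4.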

Rattus norvegicus = assay: (§2) Pharmacokinetic parameter in Male Wistar rats at 3 mg/kg intravenous administration.; set-up: dose 3 mg/kg, route intravenous; conditions: in vivo; summary of the method: as §1
[2] = as §2; set-up: dose 3 mg/kg, route intravenous; conditions: rat, in vivo; summary of the method: as §1

An AUC [1] of 71400 ng·h/mL, a Cmax [1] of 17200 ng/mL and a Tmax [1] of 1.5 h were found for CCO[C@@H](Cc1ccc(OCCN2c3ccccc3Oc3ccccc32)cc1)C(=O)O [RAGAGLITAZAR] in this work. The bioavailability [1] was 77%, the half-life [1] was 169 min and the k el [1] was 6.94e-05 s⁻¹. The Vd (Rattus norvegicus) was 36.92 mL, the AUC [2] was 27800 ng·h/mL and the Cmax [2] was 18300 ng/mL. For the same molecule, the clearance [2] was 0.355 mL/min, the half-life [2] was 281 min and the k el [2] was 4.17e-05 s⁻¹.

Reference: ChEMBL document CHEMBL1134556, “(-)3-[4-[2-(Phenoxazin-10-yl)ethoxy]phenyl]-2-ethoxypropanoic acid [(-)DRF 2725]: a dual PPAR agonist with potent antihyperglycemic and lipid modulating activity” (J Med Chem, 2001)
